# Measurements taken from ChEMBL document CHEMBL3414531, “Design, synthesis and biological evaluation of quinazoline derivatives as anti-trypanosomatid and anti-plasmodial agents” (Eur J Med Chem, 2015).
# Activity calls are given as the source filed them. No cut-off for these calls is given here.
# Tests used:
# Plasmodium berghei [1] = assay: Antiplasmodial activity against Plasmodium berghei infected in CD1 mouse assessed as reduction in parasitemia at 50 mg/kg, po administered for 4 days measured on day 4 relative to vehicle-treated control; format: functional; parameters: scale not given: the % may be the effect or the level left
# How it was run: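 P. berghei ANKA was passaged ip (0.2 mL saline-diluted blood) through groups of female CD1 mice until infection stabilized. Four-day suppression test: oral 50 mg/kg every 24 h on days 0–4 post-inoculation (n = 5, in duplicate). Vehicle control was 0.2 mL gum arabic orally. Parasitemia was read from tail blood on day 4 and inhibition calculated against the control group. Survival time was also recorded.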
# [2] = Cytotoxicity against African green monkey Vero cells after 24 hrs by MTT assay; format: cell-based; settings: chlorocebus sabaeus
# How it was run: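 Confluent Vero cells were trypsinized and resuspended in MEM with 10% FBS, seeded in 96-well plates and held 24 h at 37 °C, 5% CO2. Compounds at various concentrations were added (DMSO control) for 24 h. MTT was added for 2 h, then SDS-HCl overnight at 24 °C. A540 was read and viability taken relative to control cells. Triplicate; CC50 derived.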
# Plasmodium berghei [3] = assay: Antiplasmodial activity against Plasmodium berghei infected in CD1 mouse assessed as survival time at 50 mg/kg, po administered for 4 days measured on day 4 relative to vehicle-treated control; format: functional
# How it was run: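 P. berghei ANKA was passaged by ip injection of 0.2 mL saline-diluted blood from donor mice at about 30% parasitaemia until the infection was stable. In a 4-day suppression test, mice received 50 mg/kg orally every 24 h on days 0–4 post-inoculation (n = 5, in duplicate), with 0.2 mL Arabic gum orally as control. Survival time was recorded against untreated mice, and mice without parasitaemia on day 30 counted as cured.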
# [4] = Antioxidant activity assessed as inhibition of ABTS free radical scavenging activity after 10 mins by spectrophotometry relative to control; format: physicochemical
# How it was run: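 ABTS (7 mM) and potassium persulfate (2.45 mM), final concentrations in water, mixed and kept in the dark at room temperature for 16 h to form ABTS radical cation. Diluted in water to A734 of 1.00. Compounds or Trolox standards added (final 0–20). Absorbance read 10 min after mixing. IC50 is 50% radical scavenging, relative uncertainty under five percent.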
# Leishmania mexicana [5] = assay: Antimicrobial activity against Leishmania mexicana MHOM/BZ/61/M379 after 24 hrs by haemocytometry; format: functional; settings: MHOM/BZ/61/M379, 24 h
# Trypanosoma cruzi [6] = assay: Antimicrobial activity against bloodstream trypomastigote stage of Trypanosoma cruzi NINOA after 24 hrs by Brener method; format: functional
# Trypanosoma cruzi [7] = assay: Antimicrobial activity against bloodstream trypomastigote stage of Trypanosoma cruzi INC-5 after 24 hrs by Brener method; format: functional; settings: INC-5, 24 h
# Leishmania mexicana [8] = assay: Inhibition of DHFR in promastigote stage of Leishmania mexicana at 3 to 8 uM after 24 hrs in presence of folinic acid/folic acid/ferulic acid
# How it was run: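 L. mexicana MHOM/BZ/61/M379 promastigotes, 10^6 in log phase, were incubated with folinic acid, folic acid or ferulic acid at 20, 40, 60, 80 or 100. Cells were washed, resuspended in PBS and held 1 h at room temperature, then pelleted and resuspended in culture medium in 24-well plates. Compound was added and plates incubated 24 h. Percentage of living parasites was determined.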
# Leishmania mexicana [9] = settings: MHOM/BZ/61/M379
Compound,Activity (Plasmodium berghei [1]),CC50 at 24 h [2],Survival (Plasmodium berghei [3]),IC50 [4],LC50 (Leishmania mexicana [5]),LC50 (Trypanosoma cruzi [6]),LC50 (Trypanosoma cruzi [7]),inhibition (Leishmania mexicana [8]),LC50 (Leishmania mexicana [9])
CCc1nc(N)nc(N)c1-c1ccc(Cl)cc1 [PYRIMETHAMINE],100%,122 µM,>23 days,,,,,,
Nc1nc(N)c2cc(NCc3ccc4c(c3)OCCO4)ccc2n1,44.2%,> 200 µM,11 days,6.29 µM,22.4 µM,66.5 µM,72.5 µM,,
CN(C)CCCOc1ccc(CNc2ccc3nc(N)nc(N)c3c2)cc1,53.2%,> 200 µM,12 days,6.38 µM,65.4 µM,288 µM,184 µM,,
Nc1nc(N)c2cc(NCc3ccc(OC(F)(F)F)cc3)ccc2n1,99.9%,182 µM,17 days,4.75 µM,8.08 µM,20.6 µM,46.1 µM,Active,
Cc1c(C)c2c(c(C)c1O)CCC(C)(C(=O)O)O2 (stereo not drawn) [TROLOX],,,,10.9 µM,,,,,
VITAMIN E,,,,14.8 µM,,,,,
COc1ccc(CNc2ccc3nc(NC(C)=O)nc(NC(C)=O)c3c2)cc1,89.3%,156 µM,6 days,7.04 µM,250 µM,197 µM,509 µM,,
MEGLUMINE ANTIMONATE,,,,,,,,,183 µM
COc1ccc(CNc2ccc3nc(N)nc(N)c3c2)cc1,98.5%,147 µM,18 days,5.72 µM,14.6 µM,32.7 µM,155 µM,,
CC1CS(=O)(=O)CCN1/N=C/c1ccc([N+](=O)[O-])o1 (stereo not drawn) [NIFURTIMOX],,163 µM,,,,,,,
O=C(Cn1ccnc1[N+](=O)[O-])NCc1ccccc1 [BENZNIDAZOLE],,,,,,780 µM,690 µM,,
COc1ccc(CN(Cc2ccc(OC(F)(F)F)cc2)c2ccc3nc(N)nc(N)c3c2)cc1,95.2%,> 200 µM,21 days,24.5 µM,8 µM,17.8 µM,40.7 µM,,
CCN(Cc1ccc(OC(F)(F)F)cc1)c1ccc2nc(N)nc(N)c2c1,100%,> 200 µM,>23 days,7.36 µM,3.06 µM,6.28 µM,43.8 µM,Active,
COc1ccc(CN(Cc2ccc(OC)cc2)c2ccc3nc(N)nc(N)c3c2)cc1,0%,> 200 µM,7 days,114 µM,23.1 µM,62.6 µM,46.5 µM,,
CCN(CC)CCCC(C)Nc1ccnc2cc(Cl)ccc12 (stereo not drawn) [CHLOROQUINE],100%,,>23 days,,,,,,
O=C1O[C@H]([C@@H](O)CO)C(O)=C1O [ASCORBIC ACID],,,,11.2 µM,,,,,
"Nc1ccc2nc(N)nc(N)c2c1 [QUINAZOLINE-2,4,6-TRIAMINE]",,,,6.78 µM,,,,,
Nc1nc(N)c2cc(N(Cc3ccc(OC(F)(F)F)cc3)Cc3ccc(OC(F)(F)F)cc3)ccc2n1,21%,> 200 µM,14 days,33.9 µM,4.93 µM,35 µM,29.2 µM,,
